The source made the active and inactive calls.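 The calls were made as follows: active = relative luminescence ratio of 1.25 or more at any tested dose; inactive = ratio below 1.25 at every tested dose.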

The nature of this assay: increased StAR-luc signal, DAX-1/SF-1 cells – cell-based, luminescence, HEK293, powder samples, assay provider, counter-screen for DAX1 inhibitor project, dose response (AID 624307). Conditions: HEK293 StAR promoter luciferase reporter (DAX-1/SF-1); series mostly up to 100 µM. The essentials:
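Test system: HEK293 transfectants with DAX-1, SF-1 and StAR-luciferase reporter; doses: 100 µM single dose plus three-point 1:2 series from 50 µM; repeats: three replicates; measured by: reporter luminescence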
With `COc1ccc(OC)c(C(C)NC(=O)c2ccc(C(C)(C)C)cc2)c1` (centres undefined), the molecule was classed as inactive.
In the case of `COc1ccc(OC)c(C(C)NC(=O)c2cccc3ccccc23)c1` (centres undefined), the result was inactive.
As to `COc1ccc(OC)c(C(C)NC(=O)c2ccccc2)c1` (centres undefined), the result was inactive.
For the molecule `COc1ccc(OC)c(C(C)NC(=O)c2ccc(F)cc2)c1` (centres undefined), the outcome was inactive.
With `COc1cccc(C(=O)Nc2ccc3c(c2)OCCO3)c1`, the outcome was inactive.
Consider `Cc1cc(C(=O)Nc2ccc3c(c2)OCO3)cs1`, for which the call was inactive.
On to `Cn1c(=O)n(C)c2cc(C(=O)Nc3ccc4c(c3)OCO4)ccc21`, for which the outcome was inactive.
Take `CSc1ccccc1C(=O)Nc1ccc2c(c1)OCO2`: the call was inactive.
`O=C(Cc1cccs1)Nc1ccc2c(c1)OCO2`: the outcome was inactive.
As to `CSc1ccccc1C(=O)Nc1ccc2c(c1)OCCO2`, the result was inactive.
As to `COc1ccc(OC)c(C(C)NC(=O)c2ccccc2F)c1` (centres undefined), the molecule was called inactive.
Turning to `COc1ccc(OC)c(C(C)NC(=O)c2cccc(F)c2)c1` (centres undefined), the call was inactive.
Regarding `O=C(Nc1ccc2c(c1)OCO2)c1ccc(C2SCC(=O)N2Cc2ccco2)cc1` (centres undefined), the call was inactive.
The value for `O=C(Nc1ccc2c(c1)OCO2)c1ccc(C2SCC(=O)N2Cc2ccccc2)cc1` (centres undefined) was “inactive”; that for `O=C(Nc1ccc2c(c1)OCO2)c1ccc2ccccc2c1` was “inactive”; that for `CN(C)c1cccc(C(=O)Nc2ccc3c(c2)OCCO3)c1` was “inactive”.
Regarding `COc1ccc(OC)c(C(C)NC(=O)c2ccc(Cl)cc2)c1` (centres undefined), the molecule was classed as inactive.
The value for `Cn1c(=O)n(C)c2cc(C(=O)Nc3ccc4c(c3)OCCO4)ccc21` was “inactive”.
`COc1cccc(C(=O)NC(C)c2cc(OC)ccc2OC)c1` (centres undefined): the outcome was inactive.
On to `COc1cccc(C(=O)Nc2ccc3c(c2)OCO3)c1`, for which the molecule was called inactive.
For `O=C(Nc1ccc2c(c1)OCCO2)c1ccc2ccccc2c1`, the outcome was inactive.
The value for `COc1ccc(OC)c(C(C)NC(=O)c2cccc(C)c2)c1` (centres undefined) was “inactive”; that for `Cc1occc1C(=O)Nc1ccc2c(c1)OCO2` was “inactive”.
The value for `O=C(Nc1ccc2c(c1)OCO2)c1cccs1` was “inactive”; that for `COc1ccc(OC)c(C(C)NC(=O)c2ccccc2C)c1` (centres undefined) was “inactive”; that for `COc1ccc(OC)c(C(C)NC(=O)c2ccccc2Cl)c1` (centres undefined) was “inactive”.
`COc1ccc(OC)c(C(C)NC(=O)c2c(F)cccc2Cl)c1` (centres undefined): the outcome was inactive.
The value for `COc1ccc(OC)c(C(C)NC(=O)c2ccc3c(c2)OCCO3)c1` (centres undefined) was “inactive”; that for `COc1ccc(OC)c(C(C)NC(=O)c2ccc(C)cc2)c1` (centres undefined) was “inactive”.

The record behind these values is PubChem BioAssay AID624307 (The Scripps Research Institute Molecular Screening Center, 2012).
